Experimental data as given in ChEMBL document CHEMBL5724801, “EUbOPEN Chemogenomics Library - Multiplex” (2024).
Where “and” joins values, the source holds several entries; their conditions need not be identical. Identical values can stand only once.

Test system: U2OS
Experiment: Multiplex assay against U2OS
Assay type: toxicity, cell-based
Conditions: human
Outline: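 Per cents of healthy-nucleus cells form the tubulin, mitochondrial-mass and membrane-permeability phenotype values. Live cells were stained at seeding with Hoechst33342, BioTracker Green Microtubule Cytoskeleton Dye, MitoTracker Red and Annexin V Alexa Fluor 680. After compound addition they were imaged on a CQ1 microscope at 37°C and 5% CO2, and CellPathfinder machine-learning gating split them into Hoechst high-intensity objects or normal cells, normal cells into healthy, pyknosed or fragmented nuclei, and pyknosed cells into mitotic or apoptotic.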

[1] = 12 h, 1 µM, compound concentration 1 uM
[2] = 12 h, 10 µM, compound concentration 10 uM
[3] = 24 h, 1 µM, compound concentration 1 uM
[4] = 24 h, 10 µM, compound concentration 10 uM
[5] = 48 h, 1 µM, compound concentration 1 uM
[6] = 48 h, 10 µM, compound concentration 10 uM

Compound: O=C1c2c(Br)c(Br)c(Br)c(Br)c2C(=O)N1c1ncc[nH]1
- Population Apoptotic (%) [1]: 34.38% and 22.22%
- Population Fragmented Nuclei (%) [1]: 2.78% and 4.62%
- Population Healthy Nuclei (%) [1]: 88.33% and 79.77%
- Population Hoechst High Intensity Objects (%) [1]: 0%
- Population Membrane Permeable-Phenotype (%) [1]: 2.52% and 6.52%
- Population Mitochondria Different-Phenotype (%) [1]: 0.94% and 6.52%
- Population Mitotic Cells (%) [1]: 65.62% and 77.78%
- Population Normal (%) [1]: 100%
- Population Pyknosed Nuclei (%) [1]: 8.89% and 15.61%
- Population Tubulin-Different-Phenotype (%) [1]: 1.26% and 0.72%
- Total Cell Count [1]: 360 and 173
- Population Apoptotic (%) [2]: 30.95% and 44.44%
- Population Fragmented Nuclei (%) [2]: 1.83% and 1.43%
- Population Healthy Nuclei (%) [2]: 88.58% and 85.71%
- Population Hoechst High Intensity Objects (%) [2]: 0%
- Population Membrane Permeable-Phenotype (%) [2]: 0.77% and 1.67%
- Population Mitochondria Different-Phenotype (%) [2]: 0% and 5%
- Population Mitotic Cells (%) [2]: 69.05% and 55.56%
- Population Normal (%) [2]: 100%
- Population Pyknosed Nuclei (%) [2]: 9.59% and 12.86%
- Population Tubulin-Different-Phenotype (%) [2]: 0.77% and 0.83%
- Population Apoptotic (%) [3]: 47.37% and 28.12%
- Population Fragmented Nuclei (%) [3]: 1.69% and 4.85%
- Population Healthy Nuclei (%) [3]: 90.27% and 81.06%
- Population Hoechst High Intensity Objects (%) [3]: 0.21% and 0%
- Population Membrane Permeable-Phenotype (%) [3]: 1.17% and 4.35%
- Population Mitochondria Different-Phenotype (%) [3]: 0.47% and 3.8%
- Population Mitotic Cells (%) [3]: 52.63% and 71.88%
- Population Normal (%) [3]: 99.79% and 100%
- Population Pyknosed Nuclei (%) [3]: 8.03% and 14.1%
- Population Tubulin-Different-Phenotype (%) [3]: 1.41% and 1.63%
- Total Cell Count [3]: 474 and 227
- Population Apoptotic (%) [4]: 43.1% and 37.93%
- Population Fragmented Nuclei (%) [4]: 1.95% and 1.6%
- Population Healthy Nuclei (%) [4]: 88.62% and 82.89%
- Population Hoechst High Intensity Objects (%) [4]: 0%
- Population Membrane Permeable-Phenotype (%) [4]: 0.73% and 3.87%
- Population Mitochondria Different-Phenotype (%) [4]: 0% and 3.87%
- Population Mitotic Cells (%) [4]: 56.9% and 62.07%
- Population Normal (%) [4]: 100%
- Population Pyknosed Nuclei (%) [4]: 9.43% and 15.51%
- Population Tubulin-Different-Phenotype (%) [4]: 0% and 0.65%
- Population Apoptotic (%) [5]: 46.91% and 35.59%
- Population Fragmented Nuclei (%) [5]: 2.45% and 2.79%
- Population Healthy Nuclei (%) [5]: 88.91% and 82.23%
- Population Hoechst High Intensity Objects (%) [5]: 0%
- Population Membrane Permeable-Phenotype (%) [5]: 1.56% and 1.23%
- Population Mitochondria Different-Phenotype (%) [5]: 0.24% and 3.09%
- Population Mitotic Cells (%) [5]: 53.09% and 64.41%
- Population Normal (%) [5]: 100%
- Population Pyknosed Nuclei (%) [5]: 8.64% and 14.97%
- Population Tubulin-Different-Phenotype (%) [5]: 0.84% and 0.31%
- Total Cell Count [5]: 938 and 394
- Population Apoptotic (%) [6]: 50.54% and 55.88%
- Population Fragmented Nuclei (%) [6]: 4.81% and 1.63%
- Population Healthy Nuclei (%) [6]: 86.74% and 87.25%
- Population Hoechst High Intensity Objects (%) [6]: 0%
- Population Membrane Permeable-Phenotype (%) [6]: 0.31% and 3.37%
- Population Mitochondria Different-Phenotype (%) [6]: 0% and 1.12%
- Population Mitotic Cells (%) [6]: 49.46% and 44.12%
- Population Normal (%) [6]: 100%
- Population Pyknosed Nuclei (%) [6]: 8.45% and 11.11%
- Population Tubulin-Different-Phenotype (%) [6]: 0.31% and 1.87%

Compound: Cc1onc(-c2ccccc2Cl)c1C(=O)N(C)c1ccc(Cl)cc1
- Population Apoptotic (%) [1]: 82% and 78%
- Population Fragmented Nuclei (%) [1]: 26% and 10%
- Population Healthy Nuclei (%) [1]: 67% and 79%
- Population Hoechst High Intensity Objects (%) [1]: 0% and 1%
- Population Membrane Permeable-Phenotype (%) [1]: 3% and 4%
- Population Mitochondria Different-Phenotype (%) [1]: 2% and 1%
- Population Mitotic Cells (%) [1]: 17% and 21%
- Population Normal (%) [1]: 99% and 98%
- Population Pyknosed Nuclei (%) [1]: 6% and 10%
- Population Tubulin-Different-Phenotype (%) [1]: 1% and 3%
- Total Cell Count [1]: 277 and 136
- Population Apoptotic (%) [2]: 79% and 77%
- Population Fragmented Nuclei (%) [2]: 28% and 24%
- Population Healthy Nuclei (%) [2]: 58% and 56%
- Population Hoechst High Intensity Objects (%) [2]: 4% and 0%
- Population Membrane Permeable-Phenotype (%) [2]: 12% and 7%
- Population Mitochondria Different-Phenotype (%) [2]: 5% and 6%
- Population Mitotic Cells (%) [2]: 20% and 22%
- Population Normal (%) [2]: 95% and 99%
- Population Pyknosed Nuclei (%) [2]: 12% and 19%
- Population Tubulin-Different-Phenotype (%) [2]: 5% and 4%
- Total Cell Count [2]: 244 and 113
- Population Apoptotic (%) [3]: 100% and 83%
- Population Fragmented Nuclei (%) [3]: 23% and 11%
- Population Healthy Nuclei (%) [3]: 70% and 81%
- Population Hoechst High Intensity Objects (%) [3]: 0% and 1%
- Population Membrane Permeable-Phenotype (%) [3]: 2% and 4%
- Population Mitochondria Different-Phenotype (%) [3]: 2% and 5%
- Population Mitotic Cells (%) [3]: 0% and 16%
- Population Normal (%) [3]: 99% and 98%
- Population Pyknosed Nuclei (%) [3]: 5% and 7%
- Population Tubulin-Different-Phenotype (%) [3]: 0% and 2%
- Total Cell Count [3]: 328 and 168
- Population Apoptotic (%) [4]: 72% and 64%
- Population Fragmented Nuclei (%) [4]: 26% and 20%
- Population Healthy Nuclei (%) [4]: 62% and 66%
- Population Hoechst High Intensity Objects (%) [4]: 3%
- Population Membrane Permeable-Phenotype (%) [4]: 11% and 8%
- Population Mitochondria Different-Phenotype (%) [4]: 6% and 7%
- Population Mitotic Cells (%) [4]: 27% and 35%
- Population Normal (%) [4]: 96%
- Population Pyknosed Nuclei (%) [4]: 11% and 13%
- Population Tubulin-Different-Phenotype (%) [4]: 4% and 7%
- Total Cell Count [4]: 299 and 129
- Population Apoptotic (%) [5]: 87% and 89%
- Population Fragmented Nuclei (%) [5]: 16% and 12%
- Population Healthy Nuclei (%) [5]: 75%
- Population Hoechst High Intensity Objects (%) [5]: 2% and 1%
- Population Membrane Permeable-Phenotype (%) [5]: 4% and 1%
- Population Mitochondria Different-Phenotype (%) [5]: 3% and 2%
- Population Mitotic Cells (%) [5]: 12% and 10%
- Population Normal (%) [5]: 97% and 98%
- Population Pyknosed Nuclei (%) [5]: 7% and 11%
- Population Tubulin-Different-Phenotype (%) [5]: 2% and 1%
- Total Cell Count [5]: 450 and 252
- Population Apoptotic (%) [6]: 69% and 90%
- Population Fragmented Nuclei (%) [6]: 22% and 23%
- Population Healthy Nuclei (%) [6]: 67% and 65%
- Population Hoechst High Intensity Objects (%) [6]: 3% and 2%
- Population Membrane Permeable-Phenotype (%) [6]: 10% and 9%
- Population Mitochondria Different-Phenotype (%) [6]: 5%
- Population Mitotic Cells (%) [6]: 30% and 10%
- Population Normal (%) [6]: 96% and 97%
- Population Pyknosed Nuclei (%) [6]: 9% and 11%
- Population Tubulin-Different-Phenotype (%) [6]: 4% and 3%
- Total Cell Count [6]: 413 and 182
